According to ChEMBL document CHEMBL4024769, “Synthesis and Investigation of Photophysical and Biological Properties of Novel S-Containing Bacteriopurpurinimides” (J Med Chem, 2017):
Activity calls are given as the source filed them. No cut-off for these calls is given here.

Tests used:
[1] = Drug uptake in tumor of F1 mouse implanted with mouse S37 cells assessed as normalized fluorescence units at 2.5 mg/kg, iv measured after 15 mins in presence of He-Ne laser radiation by local fluorescence spectroscopic analysis; assay type: ADME, organism-based, Neoplasm; conditions: in vivo, 0.25 h
Method in brief: (§1)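 S37 sarcoma-bearing immunocompetent F1 mice (18−22 g) given PS 2.5 mg/kg iv. Animals sacrificed at 0.25, 0.5, 2, 4 and 24 h, with three animals per time point. Skin, tumor and organ samples were read ex vivo by contact local fluorescence spectroscopy under He−Ne 632.8 nm excitation. Integrated 640−900 nm emission was normalized to the backscattered laser signal to give FN.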

[2] = Drug uptake in skin tumor of F1 mouse implanted with mouse S37 cells assessed as normalized fluorescence at 2.5 mg/kg, iv measured after 15 mins post injection in presence of He-Ne laser radiation by local fluorescence spectroscopic analysis; assay type: ADME, organism-based; conditions: in vivo, 0.25 h; method in brief: as §1
[3] = Phototoxicity against mouse S37 cells implanted in F1 mouse assessed as tumor growth inhibition at 2.5 mg/kg, iv preincubated for 15 mins with subsequent 150 J/cm2 irradiation measured on day 8 post irradiation relative to control; assay type: functional; conditions: S37, light or radiation study, read-out: TGI
Method in brief: (§2)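 S37 sarcoma mice treated on day 7 of tumor growth with compound iv; tumors 140–160 mm3 beforehand, droperidol 0.25 mg ip as anesthetic. LED irradiation at 800 ± 21 nm, 100 mW/cm2, 150 J/cm2, given 15 or 30 min after dosing. Controls got iv 0.9% NaCl. Volume = d1×d2×d3×0.52; TGI = […]×100%.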

[4] = Phototoxicity against mouse S37 cells implanted in F1 mouse assessed as tumor growth inhibition at 2.5 mg/kg, iv preincubated for 15 mins with subsequent 150 J/cm2 irradiation measured on day 18 post irradiation relative to control; assay type: functional; conditions: S37, light or radiation study, read-out: TGI; method in brief: as §2
[5] = Phototoxicity against mouse S37 cells implanted in F1 mouse assessed as tumor growth inhibition at 2.5 mg/kg, iv preincubated for 15 mins with subsequent 150 J/cm2 irradiation measured on day 20 post irradiation relative to control; assay type: functional; conditions: S37, light or radiation study, read-out: TGI; method in brief: as §2
[6] = Phototoxicity against mouse S37 cells implanted in F1 mouse assessed as tumor growth inhibition at 5 mg/kg, iv preincubated for 15 mins with subsequent 150 J/cm2 irradiation measured on day 8 post irradiation relative to control; assay type: functional; conditions: S37, light or radiation study, read-out: TGI; method in brief: as §2
[7] = Phototoxicity against mouse S37 cells implanted in F1 mouse assessed as tumor growth inhibition at 5 mg/kg, iv preincubated for 15 mins with subsequent 150 J/cm2 irradiation measured on day 15 post irradiation relative to control; assay type: functional; conditions: S37, light or radiation study, read-out: TGI; method in brief: as §2
[8] = (§3) Pro-oxidant activity in 1% cremophor EL or rose Bengal assessed as singlet oxygen radical generation by measuring photo-induced fading of 4-nitroso-N,N-dimethylaniline at 6.1 uM in presence of laser radiation and histidine measured every 5 to 10 mins in presence of singlet oxygen quencher NaN3 by absorption spectroscopy; assay type: functional
[9] = Phototoxicity against mouse S37 cells implanted in F1 mouse assessed as tumor growth inhibition at 5 mg/kg, iv preincubated for 30 mins with subsequent 150 J/cm2 irradiation measured on day 11 post irradiation relative to control; assay type: functional; conditions: S37, light or radiation study, read-out: TGI; method in brief: as §2
[10] = Phototoxicity against mouse S37 cells implanted in F1 mouse assessed as tumor growth inhibition at 5 mg/kg, iv preincubated for 30 mins with subsequent 150 J/cm2 irradiation measured on day 20 post irradiation relative to control; assay type: functional; conditions: S37, light or radiation study, read-out: TGI; method in brief: as §2
[11] = (§4) Phototoxicity against rat Sarcoma M1 cells implanted in rat assessed as volume of tumor parenchyma at 2.5 mg/kg, ip administered as single dose on day 11 after inoculation followed by 300 J/cm2 irradiation after 2.5 to 3 hrs measured on day 1 post photodynamic therapy by hematoxylin and eosin staining based assay (reference value: 69 +/- 6%); assay type: functional
Method in brief: (§5)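 Rat M1 sarcoma was implanted subcutaneously in the left thigh, with randomisation on day 10. A single 2.5 mg/kg ip dose was given on day 11, then 810 nm laser (0.51 W/cm2, 300 J/cm2, 10 min) after 2.5−3 h. Tumours were sectioned on days 1, 3 and 12 after PDT (controls days 12, 14, 23), five animals per point. Parenchyma and necrotic zone volumes were estimated on hematoxylin and eosin staining.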

[12] = as §4, with “necrotic zones” for “parenchyma”, “therapy” for “therapy by hematoxylin and eosin staining based assay”, “32” for “69”, “6 %)” for “6%)”; assay type: functional; method in brief: as §5
[13] = Phototoxicity against rat Sarcoma M1 cells implanted in rat assessed as mitotic index at 2.5 mg/kg, ip administered as single dose on day 11 after inoculation followed by 300 J/cm2 irradiation after 2.5 to 3 hrs measured on day 1 post photodynamic therapy (reference value: 1.9 +/- 0.2 %); assay type: functional
Method in brief: (§6)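 Rats with M1 sarcoma implanted subcutaneously in the left thigh were randomized on day 10, 25 per group. Single ip dose of 2.5 mg/kg on day 11; laser irradiation 2.5–3 h later at 810 nm, 0.51 W/cm2, 300 J/cm2, 10 min over a 1.5 cm field. Five rats sampled per time point for H&E histology, PCNA immunohistochemistry (1:200) and tumor volume. Untreated controls; Student's test, p < 0.05.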

[14] = Phototoxicity against rat Sarcoma M1 cells implanted in rat assessed as volume of PCNA-positive cells in tumor parenchyma at 2.5 mg/kg, ip administered as single dose on day 11 after inoculation followed by 300 J/cm2 irradiation after 2.5 to 3 hrs measured on day 3 post photodynamic therapy (reference value: 81 +/- 3%); assay type: functional
Method in brief: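 Female rats bearing subcutaneous M1 sarcoma in the left thigh were randomised on day 10. They received 2.5 mg/kg ip on day 11. Laser irradiation (810 nm, 0.51 W/cm2, 300 J/cm2, 1.5 cm field, 10 min) followed 2.5−3 h later. PCNA-positive parenchyma was scored by immunohistochemistry (mouse anti-PCNA PC10, 1:200, biotin−extravidin−peroxidase) on post-PDT days 1, 3 and 12, with five animals per time point.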

[15] = Phototoxicity against rat Sarcoma M1 cells implanted in rat assessed as apoptotic index at 2.5 mg/kg, ip administered as single dose on day 11 after inoculation followed by 300 J/cm2 irradiation after 2.5 to 3 hrs measured on day 3 post photodynamic therapy (reference value: 0.31 +/- 0.02%); assay type: functional; method in brief: as §6
[16] = Phototoxicity against rat Sarcoma M1 cells implanted in rat assessed as tumor volume at 2.5 mg/kg, ip administered as single dose on day 11 after inoculation followed by 300 J/cm2 irradiation after 2.5 to 3 hrs measured on day 12 post photodynamic therapy (reference value: 12 +/- 3 mm3); assay type: functional; method in brief: as §6
[17] = Phototoxicity against rat Sarcoma M1 cells implanted in rat assessed as volume of tumor necrotic zones at 2.5 mg/kg, ip administered as single dose on day 11 after inoculation followed by 300 J/cm2 irradiation after 2.5 to 3 hrs measured on day 12 post photodynamic therapy (reference value: 44 +/- 3%); assay type: functional; method in brief: as §5
[18] = Phototoxicity against rat Sarcoma M1 cells implanted in rat assessed as mitotic index at 2.5 mg/kg, ip administered as single dose on day 11 after inoculation followed by 300 J/cm2 irradiation after 2.5 to 3 hrs measured on day 12 post photodynamic therapy (reference value: 1.9 +/- 0.2%); assay type: functional; method in brief: as §6
[19] = Phototoxicity against rat Sarcoma M1 cells implanted in rat assessed as apoptotic index at 2.5 mg/kg, ip administered as single dose on day 11 after inoculation followed by 300 J/cm2 irradiation after 2.5 to 3 hrs measured on day 12 post photodynamic therapy (reference value: 0.37 +/- 0.06%); assay type: functional; method in brief: as §6
[20] = as §3, with “3.4” for “6.1”; assay type: functional

SMILES	Flu intensity [1] [RU]	Flu intensity [2] [RU]	inhibition in vivo at 2.5 mg/kg [3] [%]	inhibition in vivo at 2.5 mg/kg [4] [%]	inhibition in vivo at 2.5 mg/kg [5] [%]	inhibition in vivo at 5 mg/kg [6] [%]	inhibition in vivo at 5 mg/kg [7] [%]	Activity [8]	inhibition in vivo at 5 mg/kg [9] [%]	inhibition in vivo at 5 mg/kg [10] [%]	Activity [11] [%]	Activity [12] [%]	Activity [13] [%]	Activity [14] [%]	Activity [15] [%]	Activity [16] [mm3]	Activity [17] [%]	Activity [18] [%]	Activity [19] [%]	Activity [20]
CCCO/N=C(\C)c1c(C)c2cc3nc(c4c5[nH]c(cc6nc(cc1[nH]2)[C@H](C)[C@H]6CC)c(C)c5C(=O)N(OCCC)C4=O)[C@@H](CCC(=O)OC)[C@@H]3C	4.4	2.2	100	100	100	100	100	inactive												
CCCO/N=C(\C)c1c(C)c2cc3nc(c4c5[nH]c(cc6nc(cc1[nH]2)[C@@H](C)[C@@H]6CC)c(C)c5C(=O)N(OCCC)C4=O)[C@H](CCC(=O)NCCSSCCNC(=O)CC[C@@H]1c2nc(cc4[nH]c(cc5nc(cc6[nH]c7c2C(=O)N(OCCC)C(=O)c7c6C)[C@H](CC)[C@H]5C)c(/C(C)=N/OCCC)c4C)[C@H]1C)[C@H]3C									100	100	39	60	1.2	38	0.43	0.44	71	1.78	0.42	inactive
